Measured values as given in ChEMBL document CHEMBL5030525, “Design, synthesis and antitumor activity evaluation of trifluoromethyl-substituted pyrimidine derivatives” (Bioorg Med Chem Lett, 2021).
Active and inactive are the calls of the source. The calls are words filed in the database; no cut-off is given here.

Tests used:
[1] = tested on: NCI-H1975; assay: Effect on cell cycle progression in human NCI-H1975 cells assessed a accumulation of cells at G1 phase at 4 uM measured after 24 hrs by RNase A/PI staining based flow cytometry analysis (Rvb= 42.16%); assay type: functional
[2] = tested on: NCI-H1975; assay: Induction of apoptosis in human NCI-H1975 cells assessed as increase in total apoptotic cells at 1 uM measured after 72 hrs by Annexin V-FITC/PI staining double staining based flow cytometry analysis (Rvb= 3.86%); assay type: functional
[3] = tested on: NCI-H1975; assay: Effect on cell cycle progression in human NCI-H1975 cells assessed a accumulation of cells at S phase at 2 uM measured after 24 hrs by RNase A/PI staining based flow cytometry analysis (Rvb= 52.06%); assay type: functional
[4] = tested on: NCI-H1975; assay: Effect on cell cycle progression in human NCI-H1975 cells assessed a accumulation of cells at G1 phase at 1 uM measured after 24 hrs by RNase A/PI staining based flow cytometry analysis (Rvb= 42.16%); assay type: functional
[5] = tested on: NCI-H1975; assay: Effect on cell cycle progression in human NCI-H1975 cells assessed a accumulation of cells at G2/M phase at 1 uM measured after 24 hrs by RNase A/PI staining based flow cytometry analysis (Rvb= 5.78%); assay type: functional
[6] = tested on: MGC-803; assay: Antiproliferative activity against human MGC-803 cells assessed as inhibition of cell growth measured after 72 hrs by MTT assay; assay type: functional, cell-based; conditions: MGC-803, 72 h
Method in brief: (§1)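 Cells in log phase were seeded at 3000–5000 per well and cultured 24 h at 37 °C, then exposed to a range of compound concentrations in fresh medium for 72 h. MTT was added and incubated 4 h at 37 °C, formazan was dissolved in DMSO, and absorbance was read at 490 nm. IC50 was taken from survival rate, as mean ± SD of three independent experiments. Stocks were 10 mM in DMSO.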

[7] = tested on: NCI-H1975; assay: Induction of apoptosis in human NCI-H1975 cells assessed as broken nucleus at 2 to 4 uM measured after 48 hrs by DAPI staining based fluorescence microscopic analysis; assay type: functional, cell-based; conditions: dose 2-4 µM
Method in brief: (§2)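 H1975 cells were seeded at 2×10^5 per well and incubated 24 h, then exposed to 0, 2 or 4 μM for 48 h. Cells were PBS-washed, fixed in pre-cooled methanol at 4 °C for 10 min, and stained with DAPI in the dark. Nuclear morphology was imaged by fluorescence microscopy.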

[8] = tested on: NCI-H1975; assay: Induction of apoptosis in human NCI-H1975 cells assessed as nucleus shrinkage at 2 to 4 uM measured after 48 hrs by DAPI staining based fluorescence microscopic analysis; assay type: functional, cell-based; conditions: dose 2-4 µM; method in brief: as §2
[9] = tested on: NCI-H1975; assay: Effect on cell cycle progression in human NCI-H1975 cells assessed a accumulation of cells at G2/M phase at 4 uM measured after 24 hrs by RNase A/PI staining based flow cytometry analysis (Rvb= 5.78%); assay type: functional
[10] = Selectivity index, ratio of IC50 for cytotoxicity against human GES1 cells to IC50 for antiproliferative activity against human NCI-H1975 cells; assay type: toxicity, cell-based; conditions: GES1 cells versus NCI-H1975 cells, read-out: Ratio IC50
Method in brief: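 Ratio of GES-1 IC50 to H1975 IC50. Both came from the 72 h MTT assay, with IC50 as the mean ± SD of three separate experiments.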

[11] = tested on: GES1; assay: Cytotoxicity against human GES1 cells assessed as reduction in cell viability measured after 72 hrs by MTT assay; assay type: cell-based; conditions: GES1, 72 h; method in brief: as §1
[12] = tested on: NCI-H1975; assay: Antiproliferative activity against human NCI-H1975 cells assessed as inhibition of cell growth measured after 72 hrs by MTT assay; assay type: functional, cell-based; conditions: NCI-H1975, 72 h; method in brief: as §1
[13] = tested on: NCI-H1975; assay: Effect on cell cycle progression in human NCI-H1975 cells assessed a accumulation of cells at S phase at 1 uM measured after 24 hrs by RNase A/PI staining based flow cytometry analysis (Rvb= 52.06%); assay type: functional
[14] = tested on: MCF7; assay: Antiproliferative activity against human MCF7 cells assessed as inhibition of cell growth measured after 72 hrs by MTT assay; assay type: functional, cell-based; conditions: MCF7, 72 h; method in brief: as §1
[15] = tested on: NCI-H1975; assay: Induction of apoptosis in human NCI-H1975 cells assessed as increase in total apoptotic cells at 4 uM measured after 72 hrs by Annexin V-FITC/PI staining double staining based flow cytometry analysis (Rvb= 3.86%); assay type: functional
[16] = tested on: NCI-H1975; assay: Induction of apoptosis in human NCI-H1975 cells assessed as increase in Bax protein expression at 1 to 4 uM measured after 48 hrs by western blot analysis; assay type: functional, cell-based; conditions: dose 1-4 µM
Method in brief: (§3)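 H1975 cells in dishes were incubated 24 h, then treated at 0, 1, 2 or 4 μM for 48 h. Cells were trypsinised and lysed in RIPA, and protein was quantified by BCA. Proteins were separated by SDS-PAGE, transferred to nitrocellulose, and blocked in 5% skim milk. Primary antibodies were applied overnight at 4 °C, then secondary (1:10000) for 2 h. Detection was by ECL, with GAPDH as control and densitometry.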

[17] = tested on: NCI-H1975; assay: Induction of apoptosis in human NCI-H1975 cells assessed as increase in total apoptotic cells at 2 uM measured after 48 hrs by Annexin V-FITC/PI staining double staining based flow cytometry analysis (Rvb= 3.86%); assay type: functional
[18] = tested on: NCI-H1975; assay: Induction of apoptosis in human NCI-H1975 cells assessed as increase in total apoptotic cells at 1 uM measured after 48 hrs by Annexin V-FITC/PI staining double staining based flow cytometry analysis (Rvb= 3.86%); assay type: functional
[19] = tested on: NCI-H1975; assay: Induction of apoptosis in human NCI-H1975 cells assessed as increase in P53 expression at 1 to 4 uM measured after 48 hrs by western blot analysis; assay type: functional, cell-based; conditions: dose 1-4 µM; method in brief: as §3
[20] = tested on: NCI-H1975; assay: Inhibition of colony formation in human NCI-H1975 cells at 4 uM measured after 9 days by crystal violet staining based microscopic analysis relative to control; assay type: functional; conditions: NCI-H1975, 216 h, time 9 day
Method in brief: (§4)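 Log-phase cells were seeded at 1000 per well, incubated about 24 h, then exposed to 0, 1, 2 or 4 μM for 9 days. Cells were PBS-washed, fixed with ice-cold methanol for 30 min, and stained with crystal violet for 30 min. Plates were photographed and colonies examined by microscopy.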

[21] = tested on: NCI-H1975; assay: Effect on cell cycle progression in human NCI-H1975 cells assessed a accumulation of cells at G1 phase at 2 uM measured after 24 hrs by RNase A/PI staining based flow cytometry analysis (Rvb= 42.16%); assay type: functional
[22] = tested on: NCI-H1975; assay: Effect on cell cycle progression in human NCI-H1975 cells assessed a accumulation of cells at S phase at 4 uM measured after 24 hrs by RNase A/PI staining based flow cytometry analysis (Rvb= 52.06%); assay type: functional
[23] = tested on: NCI-H1975; assay: Induction of apoptosis in human NCI-H1975 cells assessed as increase in number of change in apoptotic morphology at 2 to 4 uM measured after 48 hrs by DAPI staining based fluorescence microscopic analysis; assay type: functional, cell-based; conditions: dose 2-4 µM; method in brief: as §2
[24] = tested on: NCI-H1975; assay: Induction of apoptosis in human NCI-H1975 cells assessed as increase in total apoptotic cells at 2 uM measured after 72 hrs by Annexin V-FITC/PI staining double staining based flow cytometry analysis (Rvb= 3.86%); assay type: functional
[25] = tested on: NCI-H1975; assay: Induction of apoptosis in human NCI-H1975 cells assessed as increase in total apoptotic cells at 4 uM measured after 48 hrs by Annexin V-FITC/PI staining double staining based flow cytometry analysis (Rvb= 3.86%); assay type: functional
[26] = tested on: NCI-H1975; assay: Inhibition of colony formation in human NCI-H1975 cells measured after 9 days by crystal violet staining based microscopic analysis; assay type: functional, cell-based; conditions: time 9.0 day; method in brief: as §4
[27] = tested on: NCI-H1975; assay: Effect on cell cycle progression in human NCI-H1975 cells assessed a accumulation of cells at G2/M phase at 2 uM measured after 24 hrs by RNase A/PI staining based flow cytometry analysis (Rvb= 5.78%); assay type: functional
[28] = tested on: NCI-H1975; assay: Induction of apoptosis in human NCI-H1975 cells assessed as appearance of dense particles at 2 to 4 uM measured after 48 hrs by DAPI staining based fluorescence microscopic analysis; assay type: functional, cell-based; conditions: dose 2-4 µM; method in brief: as §2
[29] = tested on: PC-3; assay: Antiproliferative activity against human PC-3 cells assessed as inhibition of cell growth measured after 72 hrs by MTT assay; assay type: functional, cell-based; conditions: PC-3, 72 h; method in brief: as §1
[30] = tested on: NCI-H1975; assay: Induction of apoptosis in human NCI-H1975 cells assessed as down regulation of Bcl-2 expression at 1 to 4 uM measured after 48 hrs by western blot analysis; assay type: functional, cell-based; conditions: dose 1-4 µM; method in brief: as §3

Compound `FC(F)(F)c1ccc(CSc2nc(Sc3nncs3)cc(C(F)(F)F)n2)cc1` has an Activity [1] of 25.06%, an Activity [2] of 7.7% and an Activity [3] of 47.56%. It also gave an Activity [4] of 34.53%, an Activity [5] of 13.63% and an IC50 [6] of 10.8 µM. For the same compound, the Activity [7] was “Active”, the Activity [8] was “Active” and the Activity [9] was 30.39%. For the same compound, the selectivity ratio [10] was 16.5, the IC50 [11] was 37.4 µM and the IC50 [12] was 2.27 µM. For the same compound, the Activity [13] was 51.84%, the IC50 [14] was 8.81 µM and the Activity [15] was 29.08%. For the same compound, the Activity [16] was “Active”, the Activity [17] was 11.13% and the Activity [18] was 5.04%. For the same compound, the Activity [19] was “Active”, the inhibition at 4 µM [20] was 90% and the Activity [21] was 31.16%. The Activity [22] was 44.55%, the Activity [23] was “Active” and the Activity [24] was 17.31%. The Activity [25] was 16.68%, the inhibition [26] was “Dose-Dependent Effect” and the Activity [27] was 21.28%. The Activity [28] was “Active”, the IC50 [29] was 7.88 µM and the Activity [30] was “Active”.
